Data set [1] concerns intracellular amastigotes of L. panamensis. Kind of data set: Anti-leishmanial activity, GFP flow cytometry in infected U-937 cells. It counts as cell-based, Leishmania panamensis. The conditions noted are these: for EC50: Leishmania panamensis, U-937, 72 h, read-out: Anti-leishmanial EC50; for SI (anti-leishmanial): Selectivity index = LC50 (U-937)/EC50 (L. panamensis); for Anti-leishmanial activity class: L. panamensis. The essentials: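 L. panamensis GFP strain MHOM/CO/87/UA140 stationary promastigotes infect PMA-treated U-937 cells (3×10^5 cells/mL) at 15:1, 3 h at 34 °C, 5% CO2, then washed. At 24 h, test compound (50.0, 12.5, 3.1, 0.8 µg/mL) is added for 72 h at 37 °C. Flow cytometry at 488/525 nm over 10,000 events gives MFI, corrected with uninfected cells. Amphotericin B is the control. Triplicate, two experiments. SI = U-937 LC50/EC50.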

Data set [2] in a line: In vitro cytotoxic activity, MTT assay. It counts as cell-based, human. The conditions noted are these: human, U-937 cells, Cytotoxicity LC50, U-937 cells, MTT, ±SD (n = 3). An outline of the steps:
(§1)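 Human U-937 macrophages in RPMI 1640/10% FBS are exposed to test compound from 200 to 0.19 µg/mL. MTT formazan is read as OD at 570 nm, with untreated cells as the viability control. Triplicate. LC50 comes from Probit linear regression of dose-response. Classes: LC50 <100 µM potentially cytotoxic, 100–<200 µM mildly cytotoxic, ≥200 µM noncytotoxic.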

The test system of data set [3] is intracellular amastigotes of T. cruzi (Tulahuen strain). The class given is cell-based, Trypanosoma cruzi. The conditions noted are these: for SI (anti-trypanosomal): Selectivity index = LC50 (U-937)/EC50 (T. cruzi); for EC50: Trypanosoma cruzi, TULAHUEN, U-937, 72 h, read-out: Anti-trypanosomal EC50. An outline of the steps:
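T. cruzi Tulahuen (β-galactosidase-transfected) epimastigotes are grown 10 days at 26 °C. U-937 cells (2.5×10^4/100 µL, 0.16 µM PMA) are infected at 5:1 for 24 h at 37 °C, 5% CO2, RPMI/10% FBS, then washed. Six serial compound dilutions run for 72 h. CPRG 100 µM plus 0.1% NP-40 for 4 h, dark, then OD 570 nm, blank-subtracted. Benznidazole is the control. Triplicate, ≥2 experiments. SI = U-937 LC50/EC50.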

Data set [4] deals with P. falciparum (3D7 strain). Kind of data set: Anti-plasmodial activity, pLDH assay. The class given is cell-based, Plasmodium falciparum. To be noted: for EC50: Plasmodium falciparum, 3D7, 72 h, read-out: Anti-plasmodial EC50; for SI (anti-plasmodial): Selectivity index = LC50 (U-937)/EC50 (P. falciparum). The essentials:
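Asynchronous P. falciparum 3D7 at 0.5% parasitemia, 1% hematocrit in RPMI-1640/1% Albumax II is exposed to test compound at 100, 25, 3.125 and 0.78 µg/mL. Incubation is 72 h at 37 °C under 90% N2/5% CO2/5% O2. Freeze-thawed lysate goes into Malstat (pH 9.0) plus NBT/PES for 1 h in the dark. pLDH is read at 650 nm, blank-subtracted. Chloroquine is the control. SI = U-937 LC50/EC50.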

Data set [5] deals with U-937 cells. Kind of data set: In vitro cytotoxic activity, MTT assay. The conditions noted are these: for Degree of cytotoxicity: class by LC50 scale of b21. It counts as cell-based, human. The essentials: as §1

Turning to `C[C@@H]1[C@H](O)[C@@H](C)/C=C/C=C/C=C/C=C/C=C/C=C/C=C/[C@H](O[C@@H]2O[C@H](C)[C@@H](O)[C@H](N)[C@@H]2O)C[C@@H]2O[C@](O)(C[C@@H](O)C[C@@H](O)[C@H](O)CC[C@@H](O)C[C@@H](O)CC(=O)O[C@H]1C)C[C@H](O)[C@H]2C(=O)O` [Amphotericin B, reference compound], in data set [1], the EC50 turned out to be 0.3 ± 0.1 µM and the “SI (anti-leishmanial)” value turned out to be 108.67. In addition, in data set [2], the CC50 amounted to 32.6 ± 4 µM.

For the compound `O=C(Cn1ccnc1[N+](=O)[O-])NCc1ccccc1` [Benznidazole, reference compound], in data set [2], the CC50 was over 200 µM. Also, in data set [3], the “SI (anti-trypanosomal)” value is over 13.83 and the EC50 was determined as 14.5 ± 0.1 µM.

For the compound `O=C(/C=C/c1ccccc1)c1ccccc1` [Chalcone, reference compound], in data set [1], the EC50 was 15 ± 1.44 µM and the “SI (anti-leishmanial)” value amounted to 1.86. Besides, in data set [4], the EC50 came to 769 ± 72 µM and the “SI (anti-plasmodial)” value amounted to 0.04. The compound further displayed a cytotoxic concentration (CC50) in data set [2] of 27.9 ± 0.5 µM. In addition, in data set [3], the “SI (anti-trypanosomal)” value stood at 0.28 and the EC50 turned out to be 99.9 ± 39 µM.

For the compound `CCN(CC)CCCC(C)Nc1ccnc2cc(Cl)ccc12` (stereo not shown) [Chloroquine, reference compound], in data set [4], the EC50 turned out to be 3.3 ± 0.4 µM and the “SI (anti-plasmodial)” value is recorded as 46.34. For the same compound, the CC50 in data set [2] is 155 ± 5.2 µM.

Regarding `O=C(/C=C/c1ccccc1)c1cc2ccccc2oc1=O` [Compound A1, 3-[(2E)-3-phenylprop-2-enoyl]-2H-chromen-2-one], in data set [1], the Anti-leishmanial activity class entry is recorded as “highly active (Compounds with EC50 ≤ 25 μM were considered highly active)”, the EC50 was found to be 3.7 ± 0.5 µM and the “SI (anti-leishmanial)” value was 1.82. In addition, in data set [4], the EC50 is 25.7 ± 3.5 µM and the “SI (anti-plasmodial)” value was 0.26. In data set [2], this compound yielded a CC50 of 6.7 ± 0.1 µM. Besides, in data set [3], the “SI (anti-trypanosomal)” value is reported as 0.15 and the EC50 is 44.1 ± 4.2 µM.

With `COc1cccc(/C=C/C(=O)c2cc3ccccc3oc2=O)c1` [Compound A2, 3-[(2E)-3-(3-methoxyphenyl)prop-2-enoyl]-2H-chromen-2-one], in data set [1], the EC50 was 2.5 ± 0.2 µM and the “SI (anti-leishmanial)” value was 2.31. Moreover, in data set [4], the half-maximal effective concentration (EC50) is 23.3 ± 1.5 µM and the “SI (anti-plasmodial)” value was 0.25. For the same compound, the CC50 in data set [2] amounted to 5.8 ± 0.1 µM. In data set [3], the “SI (anti-trypanosomal)” value worked out at 0.20 and the EC50 is 28.4 ± 5.7 µM.

For `COc1ccc(/C=C/C(=O)c2cc3ccccc3oc2=O)cc1` [Compound A3, 3-[(2E)-3-(4-methoxyphenyl)prop-2-enoyl]-2H-chromen-2-one], in data set [1], the EC50 is over 6 µM and the “SI (anti-leishmanial)” value is given as under 1.89. In addition, in data set [4], the concentration giving a half-maximal response (EC50) came out at 38.7 ± 5.6 µM and the “SI (anti-plasmodial)” value was determined as 0.29. Moreover, the midpoint of cytotoxicity in data set [2], the CC50, lay at 11.4 ± 2.3 µM. In data set [3], the “SI (anti-trypanosomal)” value is recorded as 0.03 and the EC50 was found to be 327 ± 62.4 µM.

Take `Cc1cccc(/C=C/C(=O)c2cc3ccccc3oc2=O)c1` [Compound A4, 3-[(2E)-3-(3-methylphenyl)prop-2-enoyl]-2H-chromen-2-one]: in data set [1], the Anti-leishmanial activity class result was “highly active (Compounds with EC50 ≤ 25 μM were considered highly active)”, the EC50 was 10.7 ± 5.7 µM and the “SI (anti-leishmanial)” value was determined as 0.53. In data set [4], the EC50 worked out at 35.3 ± 1.4 µM and the “SI (anti-plasmodial)” value was found to be 0.16. Further, the CC50 in data set [2] came to 5.7 ± 0.1 µM. In data set [3], the “SI (anti-trypanosomal)” value is on record as 0.11 and the EC50 was found to be 50 ± 5.3 µM.

For `O=C(/C=C/c1cccc(O)c1)c1cc2ccccc2oc1=O` [Compound A5, 3-[(2E)-3-(3-hydroxyphenyl)prop-2-enoyl]-2H-chromen-2-one], in data set [1], the EC50 came out at 2.1 ± 0.2 µM and the “SI (anti-leishmanial)” value worked out at 2.85. Besides, in data set [4], the EC50 is 26.7 ± 3.6 µM and the “SI (anti-plasmodial)” value was determined as 0.22. In data set [2], the CC50 amounted to 5.9 ± 0.2 µM. In data set [3], the “SI (anti-trypanosomal)” value came out at 0.31 and the EC50 was 18.7 ± 2.4 µM.

For the compound `O=C(/C=C/c1ccc(O)cc1)c1cc2ccccc2oc1=O` [Compound A6, 3-[(2E)-3-(4-hydroxyphenyl)prop-2-enoyl]-2H-chromen-2-one], in data set [1], the concentration giving a half-maximal response (EC50) was 8.2 ± 4 µM and the “SI (anti-leishmanial)” value is given as 0.91. In data set [4], the concentration giving a half-maximal response (EC50) stood at 16.6 ± 0.9 µM and the “SI (anti-plasmodial)” value is 0.45. Also, in data set [2], the CC50 is 7.5 ± 0.4 µM. In data set [3], the “SI (anti-trypanosomal)” value turned out to be 0.17 and the EC50 was found to be 43.2 ± 6.4 µM.

With `O=C(/C=C/c1cccc([N+](=O)[O-])c1)c1cc2ccccc2oc1=O` [Compound A7, 3-[(2E)-3-(3-nitrophenyl)prop-2-enoyl]-2H-chromen-2-one], in data set [1], the EC50 was determined as 64.7 ± 8.6 µM and the “SI (anti-leishmanial)” value is 1.73. Further, the EC50 in data set [4] is 17.9 ± 1.7 µM. Moreover, the Degree of cytotoxicity result in data set [5] is recorded as “mildly cytotoxic (100 ≤ LC50 < 200 μM)”. The CC50 in data set [2] worked out at 112 ± 10.6 µM. Moreover, in data set [3], the “SI (anti-trypanosomal)” value came to 0.23 and the 50% effective concentration (EC50) stood at 496 ± 62 µM.

On to `O=C(/C=C/c1ccc([N+](=O)[O-])cc1)c1cc2ccccc2oc1=O` [Compound A8, 3-[(2E)-3-(4-nitrophenyl)prop-2-enoyl]-2H-chromen-2-one], for which, in data set [1], the EC50 was determined as 197 ± 76.9 µM and the “SI (anti-leishmanial)” value was determined as 3.05. Moreover, the EC50 in data set [4] came out at 18.4 ± 1 µM. In data set [3], the “SI (anti-trypanosomal)” value amounted to 1.91 and the EC50 came out at 314 ± 19.9 µM.

Turning to `O=C(/C=C/c1ccc(Cl)cc1)c1cc2ccccc2oc1=O` [Compound A9, 3-[(2E)-3-(4-chlorophenyl)prop-2-enoyl]-2H-chromen-2-one], in data set [1], the EC50 was determined as 59.1 ± 12.7 µM and the “SI (anti-leishmanial)” value is given as 0.73. Also, in data set [4], the EC50 turned out to be 18.9 ± 1.5 µM. This compound displayed a CC50 in data set [2] of 43.4 ± 3.9 µM. In addition, in data set [3], the “SI (anti-trypanosomal)” value worked out at 0.83 and the EC50 was determined as 52.1 ± 3.3 µM.

For `O=C(/C=C/c1cccc(Br)c1)c1cc2ccccc2oc1=O` [Compound A10, 3-[(2E)-3-(3-bromophenyl)prop-2-enoyl]-2H-chromen-2-one], the EC50 in data set [1] turned out to be 32.8 ± 3 µM; in data set [4], 19.6 ± 1.7 µM; in data set [3] it was 114 ± 8.5 µM. In addition, the Degree of cytotoxicity entry in data set [5] is reported as “mildly cytotoxic (100 ≤ LC50 < 200 μM)”. Moreover, in data set [5] (class by United Nations 2009 scale), the Toxicity class entry was “moderately toxic (from 50 to 200 μM moderately toxic)”. The same compound had a CC50 in data set [2] of 112 ± 8.2 µM. The “SI (anti-trypanosomal)” value in data set [3] worked out at 0.98.

With `O=C(/C=C/c1ccc(Br)cc1)c1cc2ccccc2oc1=O` [Compound A11, 3-[(2E)-3-(4-bromophenyl)prop-2-enoyl]-2H-chromen-2-one], in data set [1], the EC50 amounted to 31.4 ± 4.2 µM and the “SI (anti-leishmanial)” value came to 1.02. Moreover, in data set [4], the EC50 was determined as 20.9 ± 1.2 µM and the “SI (anti-plasmodial)” value stood at 1.54. Also, the midpoint of cytotoxicity in data set [2], the CC50, lay at 32.1 ± 2.2 µM. Moreover, in data set [3], the “SI (anti-trypanosomal)” value amounted to 0.72 and the EC50 was determined as 44.4 ± 3.5 µM.

In the case of `CCOc1cc(/C=C/C(=O)c2cc3ccccc3oc2=O)ccc1O` [Compound A12, 3-[(2E)-3-(3-ethoxy-4-hydroxyphenyl)prop-2-enoyl]-2H-chromen-2-one], in data set [1], the EC50 stood at 6.6 ± 1.3 µM and the “SI (anti-leishmanial)” value is 1.29. In data set [4], the EC50 turned out to be 15 ± 0.5 µM and the “SI (anti-plasmodial)” value is 0.57. This compound also returned a CC50 in data set [2] of 8.5 ± 1.6 µM. Moreover, in data set [3], the “SI (anti-trypanosomal)” value was found to be 0.21 and the EC50 came to 41.2 ± 1.1 µM.

Turning to `O=C(/C=C/c1ccc2c(c1)OCO2)c1cc2ccccc2oc1=O` [Compound A13, 3-[(2E)-3-(1,3-benzodioxol-5-yl)prop-2-enoyl]-2H-chromen-2-one], in data set [1], the EC50 was over 20 µM and the “SI (anti-leishmanial)” value was under 1.90. Besides, the EC50 in data set [4] worked out at 15.2 ± 1.1 µM. In data set [2], this compound came in with a CC50 of 38 ± 3.4 µM. In addition, in data set [3], the “SI (anti-trypanosomal)” value is given as 0.30 and the EC50 came out at 129 ± 11 µM.

Turning to `O=c1ccc2ccccc2o1` [Coumarin, reference compound], in data set [1], the EC50 stood at 64.4 ± 21.8 µM and the “SI (anti-leishmanial)” value was determined as 0.20. In data set [4], the EC50 amounted to 50.7 ± 5.7 µM and the “SI (anti-plasmodial)” value came out at 0.25. Half-maximal cytotoxicity in data set [2] (CC50) was put at 12.9 ± 0.5 µM. For the same compound, in data set [3], the “SI (anti-trypanosomal)” value is under 1.83 and the EC50 is over 7 µM.

For the origin of these results see paper PMC8851253 (Heliyon, 2022).
